According to ChEMBL document CHEMBL1949609, “Synthesis and biological evaluation of novel sinomenine derivatives as anti-inflammatory agents” (Eur J Med Chem, 2012):
pIC50: −log10 of the molar value.

Key:
RAW264.7 [1] = test: Cytotoxicity against mouse RAW264.7 cells after 24 hrs by MTT assay; format: cell-based; conditions: RAW264.7, 24 h
Summary of the method: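 Growth of non-LPS RAW264.7 cells was measured by MTT after 24 h with compound: MTT for 4 h, formazan dissolved in DMSO, OD570. Untreated cells were set as 100% viability. IC50 is the concentration giving 50% growth inhibition.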

RAW264.7 [2] = test: Antiinflammatory activity in mouse RAW264.7 cells assessed as inhibition of LPS-induced nitric oxide production after 24 hrs by Griess method; format: functional, cell-based; conditions: RAW264.7, 24 h
Summary of the method: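 Cells were treated with compound (0.5–100 µM; 0.1% DMSO final) and LPS 500 ng/mL together for 24 h. Nitrite in the medium was read with Griess reagent (10 min, room temperature, dark) at OD540. IC50 comes from three separate experiments, each in triplicate.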

RAW264.7 [3] = test: Antiinflammatory activity in mouse RAW264.7 cells assessed as inhibition of LPS-induced TNFalpha production at 10 uM after 6 hrs by ELISA (reference value: 2646.1 +/- 499.8 pg/ml); format: functional
Summary of the method: (§1)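 RAW264.7 cells (DMEM, 5% FBS, 37 °C, 5% CO2) were exposed to compound at 10 µM plus LPS 500 ng/mL at the same time, with 0.1% DMSO final. Supernatant TNF-α and IL-6 were measured by ELISA at 6, 12 and 24 h.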

RAW264.7 [4] = test: Antiinflammatory activity in mouse RAW264.7 cells assessed as inhibition of LPS-induced IL-6 production at 10 uM after 12 hrs by ELISA (reference value: 2145.1 +/- 368.7 pg/ml); format: functional; summary of the method: as §1
RAW264.7 [5] = test: Antiinflammatory activity in mouse RAW264.7 cells assessed as inhibition of LPS-induced IL-6 production at 10 uM after 24 hrs by ELISA (reference value: 13412 +/- 1167.6 pg/ml); format: functional; summary of the method: as §1
RAW264.7 [6] = test: Antiinflammatory activity in mouse RAW264.7 cells assessed as inhibition of LPS-induced IL-6 production at 10 uM after 6 hrs by ELISA (reference value: 1046.1 +/- 111.2 pg/ml); format: functional; summary of the method: as §1
RAW264.7 [7] = test: Antiinflammatory activity in mouse RAW264.7 cells assessed as inhibition of LPS-induced TNFalpha production at 10 uM after 12 hrs by ELISA (reference value: 4126.8 +/- 282 pg/ml); format: functional; summary of the method: as §1
RAW264.7 [8] = test: Antiinflammatory activity in mouse RAW264.7 cells assessed as inhibition of LPS-induced TNFalpha production at 10 uM after 24 hrs by ELISA (reference value: 10124 +/- 1137.2 pg/ml); format: functional; summary of the method: as §1

| SMILES | pIC50 (RAW264.7 [1]) | pIC50 (RAW264.7 [2]) | other results |
| --- | --- | --- | --- |
| CCCOc1c(OC)ccc2c1[C@@]13CCN(C)[C@@H](C2)[C@H]1C=C(OC)C(=O)C3 | < 4.00 | < 4.00 |  |
| COC1=C[C@@H]2[C@@H]3Cc4ccc(OC)c(OCCOCCOCCOCCOc5c(OC)ccc6c5[C@@]57CCN(C)[C@@H](C6)[C@H]5C=C(OC)C(=O)C7)c4[C@]2(CCN3C)CC1=O | < 4.00 | < 4.00 |  |
| COC1=C[C@@H]2[C@@H]3Cc4ccc(OC)c(OCCOCCOc5c(OC)ccc6c5[C@@]57CCN(C)[C@@H](C6)[C@H]5C=C(OC)C(=O)C7)c4[C@]2(CCN3C)CC1=O | 4.22 |  |  |
| COC1=C[C@@H]2[C@@H]3Cc4ccc(OC)c(OC(=O)CCCCC(=O)Oc5c(OC)ccc6c5[C@@]57CCN(C)[C@@H](C6)[C@H]5C=C(OC)C(=O)C7)c4[C@]2(CCN3C)CC1=O | < 4.00 | < 4.00 |  |
| N=C(N)NN [PIMAGEDINE] |  | 4.65 |  |
| CCOc1c(OC)ccc2c1[C@@]13CCN(C)[C@@H](C2)[C@H]1C=C(OC)C(=O)C3 | < 4.00 | < 4.00 |  |
| CCCCCCCCCCOc1c(OC)ccc2c1[C@@]13CCN(C)[C@@H](C2)[C@H]1C=C(OC)C(=O)C3 | 5.72 |  |  |
| COC1=C[C@@H]2[C@@H]3Cc4ccc(OC)c(OC(=O)CCCCCCC(=O)Oc5c(OC)ccc6c5[C@@]57CCN(C)[C@@H](C6)[C@H]5C=C(OC)C(=O)C7)c4[C@]2(CCN3C)CC1=O | 4.76 |  |  |
| COC1=C[C@@H]2[C@@H]3Cc4ccc(OC)c(OC(=O)CCCCCCCC(=O)Oc5c(OC)ccc6c5[C@@]57CCN(C)[C@@H](C6)[C@H]5C=C(OC)C(=O)C7)c4[C@]2(CCN3C)CC1=O | 4.29 | 4.53 | Activity (RAW264.7 [3]): 2107.1 pg/mL; Activity (RAW264.7 [4]): 1577.1 pg/mL; Activity (RAW264.7 [5]): 12863.3 pg/mL; Activity (RAW264.7 [6]): 825.5 pg/mL; Activity (RAW264.7 [7]): 3614.3 pg/mL; Activity (RAW264.7 [8]): 9003.6 pg/mL |
| CCCCCCOc1c(OC)ccc2c1[C@@]13CCN(C)[C@@H](C2)[C@H]1C=C(OC)C(=O)C3 | 4.54 |  |  |
| CCCCCOc1c(OC)ccc2c1[C@@]13CCN(C)[C@@H](C2)[C@H]1C=C(OC)C(=O)C3 | 4.27 | 4.41 |  |
| CCCCCCCCOc1c(OC)ccc2c1[C@@]13CCN(C)[C@@H](C2)[C@H]1C=C(OC)C(=O)C3 | 4.75 | 4.85 |  |
| COC1=C[C@@H]2[C@@H]3Cc4ccc(OC)c(OC(=O)CCC(=O)Oc5c(OC)ccc6c5[C@@]57CCN(C)[C@@H](C6)[C@H]5C=C(OC)C(=O)C7)c4[C@]2(CCN3C)CC1=O | < 4.00 | < 4.00 |  |
| CCCCC(=O)Oc1c(OC)ccc2c1[C@@]13CCN(C)[C@@H](C2)[C@H]1C=C(OC)C(=O)C3 | < 4.00 | < 4.00 |  |
| CCCCCCC(=O)Oc1c(OC)ccc2c1[C@@]13CCN(C)[C@@H](C2)[C@H]1C=C(OC)C(=O)C3 | 4.41 |  |  |
| COC1=C[C@@H]2[C@@H]3Cc4ccc(OC)c(OC(=O)CCCC(=O)Oc5c(OC)ccc6c5[C@@]57CCN(C)[C@@H](C6)[C@H]5C=C(OC)C(=O)C7)c4[C@]2(CCN3C)CC1=O | < 4.00 | < 4.00 |  |
| COC1=C[C@@H]2[C@@H]3Cc4ccc(OC)c(OCCOc5c(OC)ccc6c5[C@@]57CCN(C)[C@@H](C6)[C@H]5C=C(OC)C(=O)C7)c4[C@]2(CCN3C)CC1=O | < 4.00 | < 4.00 |  |

| SMILES | pIC50 (RAW264.7 [1]) | pIC50 (RAW264.7 [2]) | other results |
| --- | --- | --- | --- |
| COC1=C[C@@H]2[C@@H]3Cc4ccc(OC)c(OCc5cccc(COc6c(OC)ccc7c6[C@@]68CCN(C)[C@@H](C7)[C@H]6C=C(OC)C(=O)C8)c5)c4[C@]2(CCN3C)CC1=O | 4.85 |  |  |
| COC1=C[C@@H]2[C@@H]3Cc4ccc(OC)c(OC(=O)CCCCCC(=O)Oc5c(OC)ccc6c5[C@@]57CCN(C)[C@@H](C6)[C@H]5C=C(OC)C(=O)C7)c4[C@]2(CCN3C)CC1=O | 4.28 |  |  |
| COC1=C[C@@H]2[C@@H]3Cc4ccc(OC)c(OCCCCOc5c(OC)ccc6c5[C@@]57CCN(C)[C@@H](C6)[C@H]5C=C(OC)C(=O)C7)c4[C@]2(CCN3C)CC1=O | 4.44 | 4.61 | Activity (RAW264.7 [3]): 2018 pg/mL; Activity (RAW264.7 [4]): 1321.9 pg/mL; Activity (RAW264.7 [5]): 10038.7 pg/mL; Activity (RAW264.7 [6]): 853.3 pg/mL; Activity (RAW264.7 [7]): 3732.8 pg/mL; Activity (RAW264.7 [8]): 8744.4 pg/mL |
| CCCCCC(=O)Oc1c(OC)ccc2c1[C@@]13CCN(C)[C@@H](C2)[C@H]1C=C(OC)C(=O)C3 | 4.11 |  |  |
| COC1=C[C@@H]2[C@@H]3Cc4ccc(OC)c(OCCCCCCCOc5c(OC)ccc6c5[C@@]57CCN(C)[C@@H](C6)[C@H]5C=C(OC)C(=O)C7)c4[C@]2(CCN3C)CC1=O | 5.59 |  |  |
| CCCCOc1c(OC)ccc2c1[C@@]13CCN(C)[C@@H](C2)[C@H]1C=C(OC)C(=O)C3 | 4.17 | 4.22 |  |
| CCCCCCCOc1c(OC)ccc2c1[C@@]13CCN(C)[C@@H](C2)[C@H]1C=C(OC)C(=O)C3 | 4.47 | 4.67 | Activity (RAW264.7 [3]): 2248.7 pg/mL; Activity (RAW264.7 [4]): 513.9 pg/mL; Activity (RAW264.7 [5]): 4370.2 pg/mL; Activity (RAW264.7 [6]): 207.5 pg/mL; Activity (RAW264.7 [7]): 4127.2 pg/mL; Activity (RAW264.7 [8]): 9134.7 pg/mL |
| COC1=C[C@@H]2[C@@H]3Cc4ccc(OC)c(OCCOCCOCCOc5c(OC)ccc6c5[C@@]57CCN(C)[C@@H](C6)[C@H]5C=C(OC)C(=O)C7)c4[C@]2(CCN3C)CC1=O | < 4.00 | < 4.00 |  |
| CCCC(=O)Oc1c(OC)ccc2c1[C@@]13CCN(C)[C@@H](C2)[C@H]1C=C(OC)C(=O)C3 | < 4.00 | < 4.00 |  |
| CCCCCCCCCOc1c(OC)ccc2c1[C@@]13CCN(C)[C@@H](C2)[C@H]1C=C(OC)C(=O)C3 | 4.84 |  |  |
| COC1=C[C@@H]2[C@@H]3Cc4ccc(OC)c(OCCCCCCCCCCOc5c(OC)ccc6c5[C@@]57CCN(C)[C@@H](C6)[C@H]5C=C(OC)C(=O)C7)c4[C@]2(CCN3C)CC1=O | 5.55 |  |  |
| COC1=C[C@@H]2[C@@H]3Cc4ccc(OC)c(OCc5ccc(COc6c(OC)ccc7c6[C@@]68CCN(C)[C@@H](C7)[C@H]6C=C(OC)C(=O)C8)cc5)c4[C@]2(CCN3C)CC1=O | 4.90 |  |  |
| COC1=C[C@@H]2[C@@H]3Cc4ccc(OC)c(OCCCCCOc5c(OC)ccc6c5[C@@]57CCN(C)[C@@H](C6)[C@H]5C=C(OC)C(=O)C7)c4[C@]2(CCN3C)CC1=O | 5.38 | 5.44 |  |
| COC1=C[C@@H]2[C@@H]3Cc4ccc(OC)c(OCCCCCCCCCOc5c(OC)ccc6c5[C@@]57CCN(C)[C@@H](C6)[C@H]5C=C(OC)C(=O)C7)c4[C@]2(CCN3C)CC1=O | 5.43 | 5.54 |  |
| COC1=C[C@@H]2[C@@H]3Cc4ccc(OC)c(OCCCCCCCCOc5c(OC)ccc6c5[C@@]57CCN(C)[C@@H](C6)[C@H]5C=C(OC)C(=O)C7)c4[C@]2(CCN3C)CC1=O | 5.27 | 5.42 |  |
| COC1=C[C@@H]2[C@@H]3Cc4ccc(OC)c(OCCCCCCOc5c(OC)ccc6c5[C@@]57CCN(C)[C@@H](C6)[C@H]5C=C(OC)C(=O)C7)c4[C@]2(CCN3C)CC1=O | 5.02 |  |  |
| CCCCCCCC(=O)Oc1c(OC)ccc2c1[C@@]13CCN(C)[C@@H](C2)[C@H]1C=C(OC)C(=O)C3 | 4.31 | 4.49 | Activity (RAW264.7 [3]): 2298.9 pg/mL; Activity (RAW264.7 [4]): 733.3 pg/mL; Activity (RAW264.7 [5]): 7143.8 pg/mL; Activity (RAW264.7 [6]): 229.9 pg/mL; Activity (RAW264.7 [7]): 3357.8 pg/mL; Activity (RAW264.7 [8]): 7676.3 pg/mL |
